Test results: ChEMBL document CHEMBL4689842, “EUbOPEN Chemogenomics Library wave 1” (2021)

Test system: U2OS
Assay: Multiplex assay against U2OS
Type: toxicity, cell-based
Conditions: human
In short: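 Four dyes were applied at seeding to live cells: Hoechst33342, BioTracker Green Microtubule Cytoskeleton Dye, MitoTracker Red and Annexin V Alexa Fluor 680. Imaging after compound addition used a CQ1 microscope at 37°C and 5% CO2. CellPathfinder machine-learning gating then sorted cells into Hoechst high-intensity objects or normal cells, normal cells into healthy, pyknosed or fragmented nuclei, and pyknosed cells into mitotic or apoptotic, with tubulin, mitochondrial-mass and membrane-permeability phenotypes given as per cents of healthy-nucleus cells.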

[1] = 12 h, 1 µM, compound concentration 1 uM, replicate 1
[2] = 12 h, 1 µM, compound concentration 1 uM, replicate 2
[3] = 12 h, 10 µM, compound concentration 10 uM, replicate 1
[4] = 12 h, 10 µM, compound concentration 10 uM, replicate 2
[5] = 24 h, 1 µM, compound concentration 1 uM, replicate 1
[6] = 24 h, 1 µM, compound concentration 1 uM, replicate 2
[7] = 24 h, 10 µM, compound concentration 10 uM, replicate 1
[8] = 24 h, 10 µM, compound concentration 10 uM, replicate 2
[9] = 48 h, 1 µM, compound concentration 1 uM, replicate 1
[10] = 48 h, 1 µM, compound concentration 1 uM, replicate 2
[11] = 48 h, 10 µM, compound concentration 10 uM, replicate 1
[12] = 48 h, 10 µM, compound concentration 10 uM, replicate 2

Cc1cccc(CN2CCN(C(c3ccccc3)c3ccc(Cl)cc3)CC2)c1.Cl.Cl (configuration not stated)
Population Apoptotic (%) [1]: 27%
Population Fragmented Nuclei (%) [1]: 4%
Population Healthy Nuclei (%) [1]: 87%
Population Hoechst High Intensity Objects (%) [1]: 6%
Population Membrane Permeable-Phenotype (%) [1]: 3%
Population Mitochondria Different-Phenotype (%) [1]: 6%
Population Mitotic Cells (%) [1]: 72%
Population Normal (%) [1]: 93%
Population Pyknosed Nuclei (%) [1]: 7%
Population Tubulin-Different-Phenotype (%) [1]: 3%
Total Cell Count [1]: 182
Population Apoptotic (%) [2]: 0%
Population Fragmented Nuclei (%) [2]: 16%
Population Healthy Nuclei (%) [2]: 79%
Population Hoechst High Intensity Objects (%) [2]: 8%
Population Membrane Permeable-Phenotype (%) [2]: 4%
Population Mitochondria Different-Phenotype (%) [2]: 26%
Population Mitotic Cells (%) [2]: 100%
Population Normal (%) [2]: 91%
Population Pyknosed Nuclei (%) [2]: 3%
Population Tubulin-Different-Phenotype (%) [2]: 23%
Total Cell Count [2]: 48
Population Apoptotic (%) [3]: 54%
Population Fragmented Nuclei (%) [3]: 6%
Population Healthy Nuclei (%) [3]: 76%
Population Hoechst High Intensity Objects (%) [3]: 5%
Population Membrane Permeable-Phenotype (%) [3]: 4%
Population Mitochondria Different-Phenotype (%) [3]: 73%
Population Mitotic Cells (%) [3]: 45%
Population Normal (%) [3]: 94%
Population Pyknosed Nuclei (%) [3]: 16%
Population Tubulin-Different-Phenotype (%) [3]: 78%
Total Cell Count [3]: 149
Population Apoptotic (%) [4]: 50%
Population Fragmented Nuclei (%) [4]: 14%
Population Healthy Nuclei (%) [4]: 72%
Population Hoechst High Intensity Objects (%) [4]: 6%
Population Membrane Permeable-Phenotype (%) [4]: 6%
Population Mitochondria Different-Phenotype (%) [4]: 61%
Population Mitotic Cells (%) [4]: 50%
Population Normal (%) [4]: 93%
Population Pyknosed Nuclei (%) [4]: 13%
Population Tubulin-Different-Phenotype (%) [4]: 47%
Total Cell Count [4]: 58
Population Apoptotic (%) [5]: 45%
Population Fragmented Nuclei (%) [5]: 7%
Population Healthy Nuclei (%) [5]: 86%
Population Hoechst High Intensity Objects (%) [5]: 5%
Population Membrane Permeable-Phenotype (%) [5]: 2%
Population Mitochondria Different-Phenotype (%) [5]: 8%
Population Mitotic Cells (%) [5]: 54%
Population Normal (%) [5]: 94%
Population Pyknosed Nuclei (%) [5]: 6%
Population Tubulin-Different-Phenotype (%) [5]: 2%
Total Cell Count [5]: 176
Population Apoptotic (%) [6]: 80%
Population Fragmented Nuclei (%) [6]: 18%
Population Healthy Nuclei (%) [6]: 73%
Population Hoechst High Intensity Objects (%) [6]: 10%
Population Membrane Permeable-Phenotype (%) [6]: 11%
Population Mitochondria Different-Phenotype (%) [6]: 13%
Population Mitotic Cells (%) [6]: 20%
Population Normal (%) [6]: 89%
Population Pyknosed Nuclei (%) [6]: 8%
Population Tubulin-Different-Phenotype (%) [6]: 22%
Total Cell Count [6]: 47
Population Apoptotic (%) [7]: 42%
Population Fragmented Nuclei (%) [7]: 6%
Population Healthy Nuclei (%) [7]: 74%
Population Hoechst High Intensity Objects (%) [7]: 7%
Population Membrane Permeable-Phenotype (%) [7]: 2%
Population Mitochondria Different-Phenotype (%) [7]: 65%
Population Mitotic Cells (%) [7]: 57%
Population Normal (%) [7]: 92%
Population Pyknosed Nuclei (%) [7]: 19%
Population Tubulin-Different-Phenotype (%) [7]: 61%
Total Cell Count [7]: 181
Population Apoptotic (%) [8]: 11%
Population Fragmented Nuclei (%) [8]: 10%
Population Healthy Nuclei (%) [8]: 77%
Population Hoechst High Intensity Objects (%) [8]: 5%
Population Membrane Permeable-Phenotype (%) [8]: 5%
Population Mitochondria Different-Phenotype (%) [8]: 63%
Population Mitotic Cells (%) [8]: 88%
Population Normal (%) [8]: 94%
Population Pyknosed Nuclei (%) [8]: 12%
Population Tubulin-Different-Phenotype (%) [8]: 45%
Total Cell Count [8]: 67
Population Apoptotic (%) [9]: 30%
Population Fragmented Nuclei (%) [9]: 5%
Population Healthy Nuclei (%) [9]: 85%
Population Hoechst High Intensity Objects (%) [9]: 3%
Population Membrane Permeable-Phenotype (%) [9]: 1%
Population Mitochondria Different-Phenotype (%) [9]: 11%
Population Mitotic Cells (%) [9]: 69%
Population Normal (%) [9]: 96%
Population Pyknosed Nuclei (%) [9]: 8%
Population Tubulin-Different-Phenotype (%) [9]: 5%
Total Cell Count [9]: 192
Population Apoptotic (%) [10]: 0%
Population Fragmented Nuclei (%) [10]: 9%
Population Healthy Nuclei (%) [10]: 84%
Population Hoechst High Intensity Objects (%) [10]: 7%
Population Membrane Permeable-Phenotype (%) [10]: 5%
Population Mitochondria Different-Phenotype (%) [10]: 16%
Population Mitotic Cells (%) [10]: 100%
Population Normal (%) [10]: 92%
Population Pyknosed Nuclei (%) [10]: 6%
Population Tubulin-Different-Phenotype (%) [10]: 24%
Total Cell Count [10]: 45
Population Apoptotic (%) [11]: 54%
Population Fragmented Nuclei (%) [11]: 8%
Population Healthy Nuclei (%) [11]: 72%
Population Hoechst High Intensity Objects (%) [11]: 4%
Population Membrane Permeable-Phenotype (%) [11]: 3%
Population Mitochondria Different-Phenotype (%) [11]: 42%
Population Mitotic Cells (%) [11]: 45%
Population Normal (%) [11]: 95%
Population Pyknosed Nuclei (%) [11]: 18%
Population Tubulin-Different-Phenotype (%) [11]: 44%
Total Cell Count [11]: 299
Population Apoptotic (%) [12]: 25%
Population Fragmented Nuclei (%) [12]: 12%
Population Healthy Nuclei (%) [12]: 71%
Population Hoechst High Intensity Objects (%) [12]: 5%
Population Membrane Permeable-Phenotype (%) [12]: 7%
Population Mitochondria Different-Phenotype (%) [12]: 30%
Population Mitotic Cells (%) [12]: 75%
Population Normal (%) [12]: 94%
Population Pyknosed Nuclei (%) [12]: 16%
Population Tubulin-Different-Phenotype (%) [12]: 18%
Total Cell Count [12]: 95

CC(C)Oc1ccccc1C(=O)Nc1ccccc1C(=O)Nc1cccc(S(=O)(=O)C(F)(F)F)c1
Population Apoptotic (%) [1]: 47%
Population Fragmented Nuclei (%) [1]: 14%
Population Healthy Nuclei (%) [1]: 67%
Population Hoechst High Intensity Objects (%) [1]: 11%
Population Membrane Permeable-Phenotype (%) [1]: 4%
Population Mitochondria Different-Phenotype (%) [1]: 61%
Population Mitotic Cells (%) [1]: 52%
Population Normal (%) [1]: 88%
Population Pyknosed Nuclei (%) [1]: 18%
Population Tubulin-Different-Phenotype (%) [1]: 55%
Total Cell Count [1]: 120
Population Apoptotic (%) [2]: 33%
Population Fragmented Nuclei (%) [2]: 20%
Population Healthy Nuclei (%) [2]: 74%
Population Hoechst High Intensity Objects (%) [2]: 5%
Population Membrane Permeable-Phenotype (%) [2]: 10%
Population Mitochondria Different-Phenotype (%) [2]: 45%
Population Mitotic Cells (%) [2]: 66%
Population Normal (%) [2]: 94%
Population Pyknosed Nuclei (%) [2]: 6%
Population Tubulin-Different-Phenotype (%) [2]: 37%
Total Cell Count [2]: 62
Population Apoptotic (%) [3]: 68%
Population Fragmented Nuclei (%) [3]: 14%
Population Healthy Nuclei (%) [3]: 61%
Population Hoechst High Intensity Objects (%) [3]: 8%
Population Membrane Permeable-Phenotype (%) [3]: 95%
Population Mitochondria Different-Phenotype (%) [3]: 61%
Population Mitotic Cells (%) [3]: 32%
Population Normal (%) [3]: 91%
Population Pyknosed Nuclei (%) [3]: 24%
Total Cell Count [3]: 142
Population Apoptotic (%) [4]: 90%
Population Fragmented Nuclei (%) [4]: 17%
Population Healthy Nuclei (%) [4]: 71%
Population Hoechst High Intensity Objects (%) [4]: 4%
Population Membrane Permeable-Phenotype (%) [4]: 97%
Population Mitochondria Different-Phenotype (%) [4]: 92%
Population Mitotic Cells (%) [4]: 10%
Population Normal (%) [4]: 96%
Population Pyknosed Nuclei (%) [4]: 10%
Population Tubulin-Different-Phenotype (%) [4]: 100%
Total Cell Count [4]: 53
Population Apoptotic (%) [5]: 55%
Population Fragmented Nuclei (%) [5]: 15%
Population Healthy Nuclei (%) [5]: 71%
Population Hoechst High Intensity Objects (%) [5]: 8%
Population Membrane Permeable-Phenotype (%) [5]: 2%
Population Mitochondria Different-Phenotype (%) [5]: 48%
Population Mitotic Cells (%) [5]: 44%
Population Normal (%) [5]: 91%
Population Pyknosed Nuclei (%) [5]: 13%
Population Tubulin-Different-Phenotype (%) [5]: 48%
Total Cell Count [5]: 109
Population Apoptotic (%) [6]: 33%
Population Fragmented Nuclei (%) [6]: 21%
Population Healthy Nuclei (%) [6]: 66%
Population Hoechst High Intensity Objects (%) [6]: 7%
Population Membrane Permeable-Phenotype (%) [6]: 11%
Population Mitochondria Different-Phenotype (%) [6]: 58%
Population Mitotic Cells (%) [6]: 66%
Population Normal (%) [6]: 92%
Population Pyknosed Nuclei (%) [6]: 11%
Population Tubulin-Different-Phenotype (%) [6]: 35%
Total Cell Count [6]: 57
Population Apoptotic (%) [7]: 74%
Population Fragmented Nuclei (%) [7]: 23%
Population Healthy Nuclei (%) [7]: 48%
Population Hoechst High Intensity Objects (%) [7]: 6%
Population Membrane Permeable-Phenotype (%) [7]: 92%
Population Mitochondria Different-Phenotype (%) [7]: 74%
Population Mitotic Cells (%) [7]: 25%
Population Normal (%) [7]: 93%
Population Pyknosed Nuclei (%) [7]: 27%
Population Tubulin-Different-Phenotype (%) [7]: 100%
Total Cell Count [7]: 148
Population Apoptotic (%) [8]: 100%
Population Fragmented Nuclei (%) [8]: 17%
Population Healthy Nuclei (%) [8]: 56%
Population Hoechst High Intensity Objects (%) [8]: 11%
Population Membrane Permeable-Phenotype (%) [8]: 91%
Population Mitochondria Different-Phenotype (%) [8]: 94%
Population Mitotic Cells (%) [8]: 0%
Population Normal (%) [8]: 88%
Population Tubulin-Different-Phenotype (%) [8]: 98%
Total Cell Count [8]: 55
Population Apoptotic (%) [9]: 81%
Population Fragmented Nuclei (%) [9]: 10%
Population Healthy Nuclei (%) [9]: 74%
Population Hoechst High Intensity Objects (%) [9]: 3%
Population Membrane Permeable-Phenotype (%) [9]: 4%
Population Mitochondria Different-Phenotype (%) [9]: 31%
Population Mitotic Cells (%) [9]: 18%
Population Normal (%) [9]: 96%
Population Pyknosed Nuclei (%) [9]: 14%
Population Tubulin-Different-Phenotype (%) [9]: 25%
Total Cell Count [9]: 109
Population Apoptotic (%) [10]: 66%
Population Fragmented Nuclei (%) [10]: 22%
Population Healthy Nuclei (%) [10]: 72%
Population Hoechst High Intensity Objects (%) [10]: 7%
Population Membrane Permeable-Phenotype (%) [10]: 18%
Population Mitochondria Different-Phenotype (%) [10]: 48%
Population Mitotic Cells (%) [10]: 33%
Population Normal (%) [10]: 92%
Population Pyknosed Nuclei (%) [10]: 5%
Population Tubulin-Different-Phenotype (%) [10]: 41%
Total Cell Count [10]: 56
Population Apoptotic (%) [11]: 77%
Population Fragmented Nuclei (%) [11]: 64%
Population Healthy Nuclei (%) [11]: 19%
Population Hoechst High Intensity Objects (%) [11]: 7%
Population Membrane Permeable-Phenotype (%) [11]: 36%
Population Mitochondria Different-Phenotype (%) [11]: 84%
Population Mitotic Cells (%) [11]: 22%
Population Normal (%) [11]: 93%
Population Pyknosed Nuclei (%) [11]: 15%
Population Tubulin-Different-Phenotype (%) [11]: 93%
Total Cell Count [11]: 190
Population Apoptotic (%) [12]: 64%
Population Fragmented Nuclei (%) [12]: 43%
Population Healthy Nuclei (%) [12]: 38%
Population Hoechst High Intensity Objects (%) [12]: 9%
Population Membrane Permeable-Phenotype (%) [12]: 62%
Population Mitochondria Different-Phenotype (%) [12]: 75%
Population Mitotic Cells (%) [12]: 36%
Population Normal (%) [12]: 90%
Population Pyknosed Nuclei (%) [12]: 17%
Population Tubulin-Different-Phenotype (%) [12]: 98%
Total Cell Count [12]: 64
